# Bioassay records as filed in PubChem.
# PGC1a acetyl inh = inhibitors of PGC1a acetylation signal, primary screen, cell-based, U2OS, AlphaScreen, inhibitor mode | AlphaScreen anti-acetyl-lysine; with virally co-expressed GCN5 acetyltransferase | inhibition, % at 15.6 µM | 350,000 tested, 0.17% active | AID 651687, 2012;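 active means every replicate shows inhibition of at least 40%; inconclusive means mean inhibition at least 40% but some replicate below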;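 further: 0% = neutral control wells and 100% = positive control wells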
# Ecoli rRNA inh = reduced GFP signal of wild-type E. coli, primary screen, bacterial rRNA inhibitor project, GFP/RFP fluorescence, OD600, single point; E. coli WT GFP vs humanized-ribosome RFP mutants, 24 h; hits give low values; DMSO median 0, no signal -100; GFP signal change (wild-type ribosome), % (no concentration beside the values); 350,000 tested, 1.6% active; AID 720706, 2013;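 active means significant combined selectivity score with lowered wild-type GFP, culture density cut under 30%, mutant RFP and density less affected; inactive means any of these conditions unmet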
# PglD inh = C. jejuni PglD acetyltransferase inhibitors, primary screen, biochemical, DTNB colorimetric, single point | UDP-N-acetylbacillosamine N-acetyltransferase PglD (Campylobacter jejuni) | purified PglD enzyme, DTNB colorimetric CoA detection | inhibition, % at 12.5 µM | 360,000 tested, 0.098% active; in the data active means inhibition above about 16%, passing the limit was not always enough; inconclusive means no clear call, values can overlap the other calls
# DENV2 CPE = inhibitors of DENV2 cytopathic effect, primary screen, cell-based, plate reader, single concentration; CPE inhibition, % at 9.99 µM; DENV2-infected cells, cytopathic effect rescue; AID 651640, 2012; 350,000 tested, 1.7% active; in the data active means CPE inhibition above about 20%, passing the limit was not always enough; inconclusive means no clear call, values can overlap the other calls; tested in BHK-21 cells;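 further: 0% = median of neutral control wells and 100% = median of positive control wells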
# Env fusion inh = inhibitors of HIV-1 Env-driven cell-cell fusion, primary screen, HeLa-JRFL effector, CEM21 target cells, luciferase; 360,000 tested, 1.1% active; inhibition, % at 12.3 µM; AID 651610, 2012;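 active means mean replicate inhibition score of at least 50 and every replicate individually at or above 50; inconclusive means only one of the two criteria met; inactive means mean below 50 and not all replicates reaching 50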;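 further: 0% = plate neutral controls and 100% = maraviroc near 300 nM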
# FN deposit inh = inhibitors of fibronectin matrix deposition, primary screen, AH1F cells, Alexa488-fibronectin fluorescence, plate reader | AID 743247, 2014 | 350,000 tested, 0.086% active | AH1F fibroblasts, overnight | inhibition, % at 12.6 µM;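 active means mean inhibition across replicates of 30% or more, regardless of how many single replicates reach that level; inconclusive means mean under 30% yet at least half of replicates reach 30%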;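 further: positive control wells lacked labelled fibronectin entirely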
#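 Assay system: AH1F fibroblasts assembling fluorescent fibronectin matrix; Amount: 10000 AH1F cells per well; Buffer or medium: DMEM, 2% serum; Probe or stimulus: Alexa488-fibronectin, 24 nM final in well; Doses: single compound dose, delivered by pin transfer; Incubation: 1 h adhesion, overnight exposure; Measured by: fluorescence 485/525 nm; Read-out: fibronectin deposition inhibition.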
# The depositor's hits bear a star; ? = inconclusive; . = no result given; ! = not active in a repeat; [ ] = another dose, or the depositor's remark. This is a sample that favours compounds with a hit; in the whole collection about 3.5% have one here.
SMILES,PGC1a acetyl inh,Ecoli rRNA inh,PglD inh,DENV2 CPE,Env fusion inh,FN deposit inh
CO[C@@H]1CN(C)C(=O)c2cc(NS(=O)(=O)Cc3ccccc3)ccc2OC[C@@H](C)N(Cc2cccnc2)C[C@H]1C,19,-5,0,6,-2[16.7 µM],12
COc1cc2c(cc1OC)CN(Cc1ccccc1)CC2,10,17,6,-2,-4,-10
COc1cc2c(cc1OC)CN(C(=O)CCOc1ccccc1)CC2,.,-1,3,12,12,-1
CCOc1ccc(S(=O)(=O)N2CC(=O)Nc3ccccc32)cc1C#N,-3,-3,3,-5,-3,6
COc1ccc2c3c([nH]c2c1)[C@H](CO)N(C(=O)CN1CCOCC1)CC31CN(C)C1,6,7,.,11,.,.
COc1ccc(-c2noc(CCCCC(=O)N3CCN(c4cc(C)ccc4C)CC3)n2)cc1,15,-7,-1,-6,68*,-5
CN(C)C(=O)c1ccc(-c2ccccc2[C@H]2[C@H](C#N)N(C(=O)C3CCCCC3)[C@H]2CO)cc1,5,2,.,28*,.,-3
O=C(OCc1cnc(Cl)s1)c1cccs1,94*,4,2,0,-5,.
Cn1cnc(S(=O)(=O)N[C@@H]2CC[C@@H](CC(=O)Nc3ccc(-c4ccccc4)cc3)O[C@@H]2CO)c1,-10,0,1,7,10[16.7 µM],.
CC1Oc2ccccc2C=C1/C=N/Nc1ccc(C(=O)O)cc1 (stereo not given),-11,-23*,-9,12,-151,0
CC(c1nc2ccccc2[nH]1)n1c(-c2ccncc2)nc2ccccc21 (stereo not given),.,-1,.,-11,5,8
C[C@@H]1CN([C@@H](C)CO)S(=O)(=O)c2ccc(-c3cccnc3)cc2O[C@H]1CN(C)C(=O)CC1CC1,-1,-2,-1,-8,5[16.7 µM],.
COc1ccc(CN(C)C(=O)C23CC4CC(CC(Cl)(C4)C2)C3)c(OC)c1OC,-4,-29*,-2,-6,0,-16
Cc1ccc(S(=O)(=O)Nc2c(C)nn(C)c2C)cc1C,.,-6,-1,2,27,-6
CCNc1nc(NCC)nc(C(=O)OCCO)n1,1,9,-3,29*,16,11
Cc1nc2sc(C(c3ccco3)N3CCC(Cc4ccccc4)CC3)c(O)n2n1 (stereo not given),2,-1,4,-4,82*,-1
CCc1nc2nc(C)c(NS(=O)(=O)c3ccc(Br)s3)c(=O)n2[nH]1,0,-7,-2,44*,13,0
O=C(NC1CCCC1)N1CC2(C1)[C@H](c1ccccc1)[C@H](CO)N2CC1CCCC1,.,-5,.,10,.,-7
CCC(=O)N1C[C@@H](O)COC[C@H]2O[C@H](CC(=O)N3CCCCC3)CC[C@@H]21,-2,5,-3,4,-21[16.7 µM],-10
O=C(CN1CCCN(Cc2ccc(F)cc2Cl)C1=O)NC1CCCCCCC1,4,.,-2,.,72*,0
COc1cc(/C=C2\SC(=S)N(NC(=O)c3ccc(O)cc3)C2=O)ccc1O,.,-23,.,2,-11,5
Cc1ccc(-n2c(O)c(C=NC3CCS(=O)(=O)C3)c3ccccc3c2=O)c(C)c1 (stereo not given),57*,1,.,2,12,-4
COc1ccc(CN(C)C[C@H]2OCCCC[C@@H](C)Oc3ccc(NC(=O)Cc4ccccc4)cc3C(=O)N([C@@H](C)CO)C[C@@H]2C)cc1,-9,1,2,?,-44[16.7 µM],.
CNC[C@@H]1Oc2ncc(C#Cc3ccccc3F)cc2C(=O)N([C@H](C)CO)C[C@@H]1C,-1,8,.,.,7[16.7 µM],.
O=C(NCC[C@H]1CC[C@@H](NS(=O)(=O)c2ccccc2)[C@H](CO)O1)c1cc(Cl)cc(Cl)c1,-17,-3,2,3,2[16.7 µM],4
SMILES,PGC1a acetyl inh,Ecoli rRNA inh,PglD inh,DENV2 CPE,Env fusion inh,FN deposit inh
CC(C)(C)NC(=O)C(c1ccc(-c2ccccc2)cc1)n1c(=O)c(-c2ccccc2)nc2ccccc21 (stereo not given),.,10,.,-11,9,-12
Cc1ccc(NC(=O)CN(C)C(=O)c2ccccc2OCc2c(C)noc2C)cc1,-6,7,0,-11,.,8
COc1ccc(CNC(=O)C2=CC(c3ccc(OC)c(OC)c3)=NS(=O)(=O)N2C)cc1,5,6,-5,0,.,6
OC[C@H]1O[C@@H](n2cnc3c(NCc4ccco4)ncnc32)[C@H](O)[C@@H]1O,-72,.,-3,-14,-6,2
O=C(C[C@@H]1CC[C@@H]2[C@H](COC[C@H](O)CN2Cc2cc(F)ccc2F)O1)NCc1ccccc1,3,-6,1,-1,.,1
COc1ccc2nc(C)cc(Sc3nc4ccccc4s3)c2c1,33,-14,-2,16,58*,.
CCC1CN(S(=O)(=O)c2ccc3c(c2)NC(=O)CC(=O)N3)c2cc(Cl)ccc2O1 (stereo not given),.,-42,5,23*,10,-5
Cc1ccc(S(=O)(=O)Nc2cccc3c2O[C@H](CN(C)Cc2ccc(Cl)c(Cl)c2)[C@H](C)CN([C@@H](C)CO)C3=O)cc1,5,-1,.,0,.,.
C[C@H]1CN([C@@H](C)CO)C(=O)Cc2cc(NS(C)(=O)=O)ccc2O[C@H]1CN(C)S(=O)(=O)c1ccc(F)cc1,4,0,2,23*,5[16.7 µM],.
O=C(O)C1=C[C@H](C2CC2)C[C@H](OCc2ccc(CO)cc2)O1,-6,4,3,22*!,16,-1
COc1ccccc1CNC(=O)C[C@H]1C[C@@H]2c3cc(NC(=O)c4cccnc4)ccc3O[C@@H]2[C@@H](CO)O1,1,0,2,-4,90*[16.7 µM],.
C[C@H](CO)N1C[C@H](C)[C@@H](CN(C)Cc2ccccc2)OCCCC[C@H](C)Oc2ccc(NS(=O)(=O)c3ccc(F)cc3)cc2C1=O,4,0,3,-7,7[16.7 µM],-4
CCCNC(=O)N1CC2(CCN(C(C)=O)CC2)c2c(n(C)c3cc(OC)ccc23)[C@H]1CO,-6,1,.,-3,.,.
Cc1ccc(S(=O)(=O)N(C)C)cc1NC(=O)COC(=O)C1CCCC1,-1,6,2,34*,-1,-3
O=C(CCc1ccccc1)NNC(=O)c1cc(Cl)ccc1O,12,-21,-1,-11,5,7
